Data on 9 compounds can be found in paper PMC4137986 (Chemical Research in Toxicology, 2014).

Entries after “also recorded” stand apart in the source; their conditions may differ. Like-named read-outs stand apart in the source and are kept apart here.

The target of one data set is T1, P450 1A2 (Homo sapiens, UniProt P05177).
T1 sequence (P05177 1-516): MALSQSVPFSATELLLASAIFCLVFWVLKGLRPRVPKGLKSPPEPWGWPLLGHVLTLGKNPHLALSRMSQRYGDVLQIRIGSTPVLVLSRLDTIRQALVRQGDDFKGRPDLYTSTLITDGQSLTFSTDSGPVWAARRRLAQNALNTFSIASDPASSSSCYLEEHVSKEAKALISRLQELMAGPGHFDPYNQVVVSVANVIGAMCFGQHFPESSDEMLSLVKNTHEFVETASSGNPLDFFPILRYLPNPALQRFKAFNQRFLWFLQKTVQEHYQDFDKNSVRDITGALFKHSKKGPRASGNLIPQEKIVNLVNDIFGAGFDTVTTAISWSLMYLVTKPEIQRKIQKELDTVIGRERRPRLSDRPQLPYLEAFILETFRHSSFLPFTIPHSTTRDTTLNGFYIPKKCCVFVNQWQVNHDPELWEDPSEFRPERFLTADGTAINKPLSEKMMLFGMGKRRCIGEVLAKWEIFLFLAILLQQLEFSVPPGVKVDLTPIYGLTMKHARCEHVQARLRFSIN
The experiment in a line: P450 1A2-dependent demethylation of resorufin methyl ether. In kind it is biochemical.

In the next data set the target is T2, P450 1A2 over P450 1A1 (Homo sapiens, UniProt P05177).
T2 sequence (P05177 1-516): T1 sequence (P05177 1-516)
Described as above. It counts as biochemical. Particulars: human, recombinant human CYP1A1 and CYP1A2 supersomes, pH 7.6.

The target in a further data set is T3, P450 2B1 (Rattus norvegicus, UniProt P00176).
T3 sequence (P00176 1-491): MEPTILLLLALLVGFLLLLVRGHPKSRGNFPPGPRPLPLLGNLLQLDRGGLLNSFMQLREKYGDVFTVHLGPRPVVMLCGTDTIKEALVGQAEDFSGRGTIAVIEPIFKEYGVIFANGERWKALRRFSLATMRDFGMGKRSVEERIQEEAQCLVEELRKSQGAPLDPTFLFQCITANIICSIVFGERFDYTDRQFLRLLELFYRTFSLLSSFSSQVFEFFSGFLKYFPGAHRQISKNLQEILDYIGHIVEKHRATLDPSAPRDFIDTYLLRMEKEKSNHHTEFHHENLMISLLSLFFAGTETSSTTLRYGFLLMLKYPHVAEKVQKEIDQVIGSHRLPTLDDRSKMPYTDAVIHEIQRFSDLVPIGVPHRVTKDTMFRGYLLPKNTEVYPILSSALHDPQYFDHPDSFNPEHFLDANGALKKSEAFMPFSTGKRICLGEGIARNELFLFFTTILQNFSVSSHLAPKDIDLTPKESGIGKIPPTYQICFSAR
Kind of data set: P450 2B1-dependent depentylation of resorufin pentyl ether. In kind it is biochemical. A digest of the protocol: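 Rat P450 2B1 microsomes (5 nM final) were used in 0.1 M potassium phosphate pH 7.6 with MgCl2, with 5 μM resorufin pentyl ether in DMSO. Reactions were started with an NADPH-regenerating system (NADP+, glucose 6-phosphate, G6PDH) and run at 37 °C. Resorufin formation was followed continuously at ex 535/em 585 nm.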

Data set [1] addresses T4, P450 1A1 (Homo sapiens, UniProt P04798).
T4 sequence (P04798 1-512): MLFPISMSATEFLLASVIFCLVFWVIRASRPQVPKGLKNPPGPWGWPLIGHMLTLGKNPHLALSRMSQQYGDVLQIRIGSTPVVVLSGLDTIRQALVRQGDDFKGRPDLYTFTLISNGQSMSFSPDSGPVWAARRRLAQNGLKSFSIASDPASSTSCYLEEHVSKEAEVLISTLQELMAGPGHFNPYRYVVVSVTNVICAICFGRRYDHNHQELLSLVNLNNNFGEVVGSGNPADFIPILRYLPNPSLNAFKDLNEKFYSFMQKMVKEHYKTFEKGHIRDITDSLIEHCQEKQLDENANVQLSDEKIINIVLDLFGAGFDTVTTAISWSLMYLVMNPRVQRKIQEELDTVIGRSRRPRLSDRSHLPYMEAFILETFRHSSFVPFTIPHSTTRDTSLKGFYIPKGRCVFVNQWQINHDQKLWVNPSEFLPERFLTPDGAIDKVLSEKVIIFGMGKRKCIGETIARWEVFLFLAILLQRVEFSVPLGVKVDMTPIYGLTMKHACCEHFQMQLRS
Kind of data set: NADPH-dependency assay. In kind it is biochemical. Particulars: for NADPH-dependency of the inhibition of P450 1A1: 5 min preincubation with vs without NADPH. The method, boiled down:
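Human P450 1A1 microsomes (1.6 nM final) were used in 0.1 M potassium phosphate pH 7.6 with MgCl2, with inhibitor in DMSO at 0.00625 or 0.1 μM. Preincubation was 5 min at 37 °C either with an NADPH-regenerating system, then started with 5 μM resorufin ethyl ether, or without NADPH, then started with regenerating system plus substrate. Resorufin time-course was read at ex 535/em 585 nm, 37 °C.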

Data set [2] concerns the target T4, P450 1A1. The experiment in a line: Time-dependent inhibition kinetics of P450 1A1. Conditions: for time-dependent inhibition of P450 1A1 (type of inhibition): time-course curves; for kinact: read-out: limiting kinact. In kind it is biochemical. The method, boiled down: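 Human P450 1A1 microsomes (1.6 nM) were used with 5 μM resorufin ethyl ether in pH 7.6 phosphate buffer, with the NADPH-regenerating system added to start the reaction at 37 °C. Product was monitored continuously for 6 min at several inhibitor concentrations. Progress curves were fitted to second-order polynomials, and their derivatives gave activity over time. Semilog plots gave t1/2 (0.693/kinact), and KI and limiting kinact came from Kitz–Wilson plots (1/kinact vs 1/[I]).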

In data set [3] the target is T4, P450 1A1. Kind of data set: P450 1A1-dependent deethylation of resorufin ethyl ether. In kind it is biochemical.
The target of a further data set is T5, P450 1A1 over P450 1A2 (Homo sapiens, UniProt P04798).
T5 sequence (P04798 1-512): T4 sequence (P04798 1-512)
The data set is described as above. In kind it is biochemical. Particulars: human, recombinant human CYP1A1 and CYP1A2 supersomes, pH 7.6.

Data set [4] addresses T4, P450 1A1. Particulars: read-out: Ki of well-known P450 1A1 inhibitors; cited from earlier work.

Turning to `C#Cc1ccccc1-c1cc(=O)c2ccccc2o1` [2′EF, 2′-Ethynylflavone], the values for the Ki at P450 1A2, on P450 2B1 and on P450 1A1 [3] were 0.23 µM, 15.7 µM and 1.64 µM, respectively. The selectivity ratio at 6 min on P450 1A2 over P450 1A1 was determined as 7.2. Further, at P450 1A1 [1], the “NADPH-dependency of the inhibition of P450 1A1” value is listed as “does not NADPH-dependently inhibit P450 1A1”. The “effect of 5 min preincubation with NADPH on P450 1A1 activity” value (“effect of 5 min preincubation with NADPH” below) on P450 1A1 [1] (inhibitor 0.1 μM) was “slight influence on enzymatic activity”. Further, the “time-dependent inhibition of P450 1A1 (type of inhibition)” value (“time-dependent inhibition of P450 1A1” below) on P450 1A1 [2] is recorded as “only a competitive inhibitor”.

For the compound `C#Cc1cccc(-c2cc(=O)c3ccccc3o2)c1` [3′EF, 3′-Ethynylflavone], the “NADPH-dependency of the inhibition of P450 1A1” value on P450 1A1 [1] is listed as “exhibit NADPH-dependency”. At P450 1A1 [1] (inhibitor 0.00625 μM), the “effect of 5 min preincubation with NADPH” value is recorded as “complete inhibition; also recorded: completely subvert the enzymatic activity”. For the same compound, on P450 1A1 [2], the Ki was found to be 0.053 ± 0.007 µM; the kinact is 0.00767 s⁻¹; the “time-dependent inhibition of P450 1A1” value is “time- and concentration-dependently inhibit P450 1A1”.

`C#Cc1ccc(-c2cc(=O)c3ccccc3o2)cc1` [4′EF, 4′-Ethynylflavone]: the Ki at P450 1A2 came to 3.26 µM. Besides, the “NADPH-dependency of the inhibition of P450 1A1” value at P450 1A1 [1] is on record as “exhibit NADPH-dependency”. For the same compound, on P450 1A1 [1] (inhibitor 0.00625 μM), the “effect of 5 min preincubation with NADPH” value is given as “complete inhibition”. For the same compound, at P450 1A1 [2], the Ki was determined as 0.056 ± 0.014 µM; the kinact is 0.0055 s⁻¹; the “time-dependent inhibition of P450 1A1” value is “time- and concentration-dependently inhibit P450 1A1”. The selectivity ratio at 6 min at P450 1A1 over P450 1A2 was 85.

Take `C#Cc1cccc2oc(-c3ccccc3)cc(=O)c12` [5EF, 5-Ethynylflavone]: at P450 1A1 [1], the “NADPH-dependency of the inhibition of P450 1A1” value was “exhibit NADPH-dependency”. The “effect of 5 min preincubation with NADPH” value at P450 1A1 [1] (inhibitor 0.1 μM) is given as “considerable inhibition”. Further, at P450 1A1 [2], the Ki was 0.51 ± 0.09 µM; the kinact was 0.0011 s⁻¹; the “time-dependent inhibition of P450 1A1” value is “time- and concentration-dependently inhibit P450 1A1”. This compound returned a Ki on P450 1A1 [3] of 1.23 µM.

Compound `C#Cc1ccc2oc(-c3ccccc3)cc(=O)c2c1` [6EF, 6-Ethynylflavone] gave a Ki at P450 1A2 of 6.2 µM. In addition, at P450 1A1 [1], the “NADPH-dependency of the inhibition of P450 1A1” value is “exhibit NADPH-dependency”. Also, on P450 1A1 [1] (inhibitor 0.00625 μM), the “effect of 5 min preincubation with NADPH” value is reported as “complete inhibition”. On P450 1A1 [2], the Ki was 0.043 ± 0.008 µM; the kinact is 0.0055 s⁻¹; the “time-dependent inhibition of P450 1A1” value was “time- and concentration-dependently inhibit P450 1A1”. For the same compound, the Ki at P450 1A1 [3] is 0.035 µM. The selectivity ratio at 6 min on P450 1A1 over P450 1A2 was 177.

Consider `C#Cc1ccc2cc(-c3ccccc3)c(=O)oc2c1` [7E3PC, 7-ethynyl-3-phenylcoumarin, reference compound], for which the Ki on P450 1A1 [3] was determined as 0.74 µM.

Regarding `C#Cc1ccc2c(=O)cc(-c3ccccc3)oc2c1` [7EF, 7-Ethynylflavone], the “NADPH-dependency of the inhibition of P450 1A1” value on P450 1A1 [1] was “exhibit NADPH-dependency”. Besides, the “effect of 5 min preincubation with NADPH” value at P450 1A1 [1] (inhibitor 0.00625 μM) was “complete inhibition; also recorded: completely subvert the enzymatic activity”. Further, at P450 1A1 [2], the Ki amounted to 0.035 ± 0.012 µM; the kinact is 0.007 s⁻¹; the “time-dependent inhibition of P450 1A1” value is “time- and concentration-dependently inhibit P450 1A1”.

Turning to `c1cc2ccc3cccc4ccc(c1)c2c34` [pyrene], the Ki on P450 1A1 [4] is approximately 0.04 µM.

For the compound `O=c1cc(-c2ccccc2)oc2c1ccc1ccccc12` [αNF, α-naphthoflavone], the Ki at P450 1A1 [4] was approximately 0.04 µM.

In general, kinact refers to the maximal first-order rate at which the target is inactivated.
